# Published values gathered from unrelated publications.
# Each line is one published result; the experiments were not run side by side.
# Target: Insulin-like growth factor 1 receptor (IGF1R, Homo sapiens, UniProt P08069)
Compound,read-out,technique,tested at,remaining binding
CNC(=O)[C@@H]1CC[C@@H](n2c(-c3ccc4cnccc4c3)nc3ccc(C(=O)NCc4cccc(C(N)=O)c4)cc32)C1,binding,competition with immobilised ligand,1 µM,100%
C[C@@H]1CCN(c2nccc(-c3cnn4ncccc34)n2)C1,binding,,1 µM,53%
C[C@@H]1CN(c2ccc3ncc(-c4ccc5[nH]nc(C6CC6)c5c4)n3n2)C[C@H](C)O1,binding,competition with immobilised ligand,0.5 µM,100%
CO[C@@H](C)c1c(Nc2ccc([C@H](N(C)C(=O)C3CCS(=O)(=O)CC3)C(F)(F)F)cc2)cnc2cc(Cl)nn12,cell-free assay,competition with immobilised ligand,1 µM,100%
C[C@@H](c1ccc(-n2cnc3c(N)ncnc32)cc1)N1CCc2nn(C)c(Cc3ccccc3)c2C1=O,binding,competition with immobilised ligand,0.1 µM,38%
CC1CCCN1c1nccc(-c2cnn3ncccc23)n1 (stereo not shown),binding,,1 µM,96%
O=C(NCCCN1CCOCC1)c1ccc(Nc2nccc(-c3cc4ccccc4s3)n2)cc1,binding,competition with immobilised ligand,1 µM,100%
CSc1cccnc1N1CCN(Cc2nc3ccccc3[nH]2)CC1,cell-free assay,competition with immobilised ligand,1 µM,100%
O=C(NCC1CCOCC1)c1n[nH]cc1NC(=O)c1c(F)cccc1F,binding,competition with immobilised ligand,1 µM,96%
COc1ncc2cc3ccccc3nc2c1C#N,cell-free assay,competition with immobilised ligand,5 µM,86%
FC(F)(F)Oc1cccc(-c2cnc3ccc(-c4ccncc4)nn23)c1,cell-free assay,competition with immobilised ligand,5 µM,86%
NS(=O)(=O)c1cc(NC(=O)Cc2ccccc2)ccc1Oc1cccc(Cl)c1,cell-free assay,competition with immobilised ligand,1 µM,100%
N[C@@H]1CCN(c2nccc(-c3cnn4ncccc34)n2)C1,binding,,1 µM,99%
O=C(NCCCN1CCOCC1)c1ccc(Nc2ncc(Cl)c(-c3ccc(Cl)s3)n2)cc1,binding,competition with immobilised ligand,1 µM,44%
COc1cnc(Nc2cccc(S(N)(=O)=O)c2)nc1N1CCN(c2ccccc2)CC1,binding,competition with immobilised ligand,1 µM,100%
CN(c1ccnc(CNc2nc(Nc3ccc4c(c3)CC(=O)N4)ncc2C(F)(F)F)n1)S(C)(=O)=O,cell-free assay,competition with immobilised ligand,1 µM,100%
CN(c1nccc(-c2cnn3ncccc23)n1)C1CC1,binding,,1 µM,93%
CCOCCn1cc(C(=O)Nc2ccc(-n3nc(-c4cccnc4)cc3C(F)(F)F)cn2)ccc1=O,cell-free assay,competition with immobilised ligand,1 µM,96%
Cc1cnn2ncc(-c3ccnc(N(C)C)n3)c2c1,binding,,1 µM,100%
CCS(=O)(=O)c1cc2cc(C[C@](O)(CC(C)(C)c3ccc(F)cc3C(N)=O)C(F)(F)F)[nH]c2cn1,cell-free assay,competition with immobilised ligand,1 µM,100%
O=C(c1ccc(Nc2ncc(Cl)c(-c3ccc(Cl)s3)n2)cc1)N1CCC(N2CCCC2)CC1,binding,competition with immobilised ligand,1 µM,19%
Cc1nc(C2CCN(C(=O)c3ccc(OC(F)(F)F)cc3N)CC2)c2ncc(N3CCN(C)CC3)cc2n1,cell-free assay,competition with immobilised ligand,1 µM,91%
Nc1ncc2c(n1)-c1c([nH]c3ccc(C#CC4CC4)cc13)CCCC2,binding,competition with immobilised ligand,1 µM,100%
CN1CCN(c2cnc3c(C4CCN(C(=O)c5ccc(OC(F)(F)F)cc5N)CC4)ncnc3c2)CC1,cell-free assay,competition with immobilised ligand,1 µM,100%
F[C@@H]1CCN(c2nccc(-c3cnn4ncccc34)n2)C1,binding,,1 µM,89%
